Measurements reported in ChEMBL document CHEMBL4033786, “Discovery of Novel 1-Cyclopentenyl-3-phenylureas as Selective, Brain Penetrant, and Orally Bioavailable CXCR2 Antagonists” (J Med Chem, 2018).
≈ marks a conversion by molar mass, not a printed value. Calls of active or inactive are those of the source. No cut-off for these calls is given here.

Columns and labels:
[1] = Ratio of passive permeability in presence of dual P-gp/BCRP inhibitor GF120918 to absence of GF120918 in MDCK2-MDR1 cells transduced with BacMam2-BCRP at 3 uM after 90 mins by Transwell assay; format: ADME, cell-based, Canis lupus familiaris; conditions: dog, mdck2-mdr1, 1.5 h
Procedure, shortened: (§1)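 MDCKII-MDR1 cells transduced with BacMam2-BCRP and grown in Transwells. Compound at 3 μM, in duplicate, was incubated 90 min A→B (and B→A) with and without GF120918 (5 μM, dual P-gp/BCRP inhibitor). Passive permeability (Pexact, nm/s) was calculated by an equation from earlier work. The permeability ratio is A→B permeability with GF120918 over A→B permeability without it.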

Blood = assay: Dose normalized AUC (0 to 7 hrs) in Han-Wistar SOA rat model blood at 2 mg/kg administered via oral gavage by UPLC/MS/MS analysis; format: ADME, organism-based; conditions: in vivo
Procedure, shortened: (§2)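 Male Han-Wistar rats were given 2 mg/kg by oral gavage as a suspension in DMSO:1% methylcellulose (1:99). Blood (cardiac puncture, EDTA-K2, under isoflurane) and brains were collected at 0.25–7 h. Brain was homogenised in 3-fold PBS, samples were protein-precipitated and quantified by UPLC/MS/MS.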

[2] = Fraction unbound in Han-Wistar SOA rat model brain at 2 mg/kg administered via oral gavage by UPLC/MS/MS analysis; format: ADME, organism-based
[3] = biological target: T1, C-X-C chemokine receptor type 2 (Homo sapiens, UniProt P25025); assay: Antagonist activity at CXCR2 in human whole blood assessed as inhibition of GROalpha-stimulated CD11b upregulation preincubated for 15 mins followed by GROalpha stimulation measured after 15 mins by FITC-staining based FACS analysis
T1 sequence (P25025 whole entry): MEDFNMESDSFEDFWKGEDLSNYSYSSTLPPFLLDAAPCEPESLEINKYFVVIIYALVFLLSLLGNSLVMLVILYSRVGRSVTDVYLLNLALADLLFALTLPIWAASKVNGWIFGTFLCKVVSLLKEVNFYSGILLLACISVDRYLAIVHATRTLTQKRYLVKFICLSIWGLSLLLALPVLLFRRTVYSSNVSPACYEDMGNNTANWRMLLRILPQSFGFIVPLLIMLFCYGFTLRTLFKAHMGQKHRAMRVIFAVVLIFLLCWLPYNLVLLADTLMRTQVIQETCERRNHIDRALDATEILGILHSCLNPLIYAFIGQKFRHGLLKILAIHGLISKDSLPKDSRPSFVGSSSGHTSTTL

[4] = Ratio of brain dose normalized AUC (0 to 7 hrs) to […] dose normalized AUC (0 to 7 hrs), Kp of the compound in Han-Wistar SOA rat model at 2 mg/kg administered via oral gavage by UPLC/MS/MS analysis; format: ADME, organism-based
Procedure, shortened: (§3)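 Male Han-Wistar rats given a single 2 mg/kg oral gavage as a suspension in DMSO:1% methylcellulose (1:99). Blood was taken by cardiac puncture under isoflurane at 0.25–7 h, diluted 1:3 with water, and brains were homogenized in 3-fold PBS. Samples were extracted by acetonitrile protein precipitation and quantified by UPLC/MS/MS. Kp = brain DNAUC0-7h/blood DNAUC0-7h; Kp,uu = Kp×Fu,br/Fu,bl.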

[5] = Fraction unbound in Han-Wistar SOA rat model blood at 2 mg/kg administered via oral gavage by UPLC/MS/MS analysis; format: ADME, organism-based
[6] = Solubility of compound in fasted state simulated intestinal fluid measured after 4 hrs; format: physicochemical
Procedure, shortened: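 Solubility in FaSSIF, read after 4 h incubation.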

[7] = Passive permeability in MDCK2-MDR1 cells transduced with BacMam2-BCRP at 3 uM after 90 mins by Transwell assay; format: ADME, cell-based, Canis lupus familiaris, MDCK-MDR1; conditions: dog; read-out: permeability; procedure, shortened: as §1
Brain = assay: Dose normalized AUC (0 to 7 hrs) in Han-Wistar SOA rat model brain at 2 mg/kg administered via oral gavage by UPLC/MS/MS analysis; format: ADME, organism-based; conditions: in vivo; procedure, shortened: as §2
[8] = Unbound brain-to-blood concentration ratio in Han-Wistar SOA rat model at 2 mg/kg administered via oral gavage by UPLC/MS/MS analysis; format: ADME, organism-based; conditions: read-out: K(p,uu,brain); procedure, shortened: as §3
[9] = biological target: T1, C-X-C chemokine receptor type 2; assay: Antagonist activity at TEV protease cleavage site linked GAL4-VP16-fused recombinant human CXCR2 expressed in cells assessed as inhibition of […] human CXCL1-stimulated beta-arrestin recruitment by CCF4-AM-fluorescence based FRET assay; format: cell-based; conditions: read-out: pIC50 (converted)
Procedure, shortened: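 Stable cell line expressing recombinant human CXCR2 linked to a TEV site and Gal4-VP16. Cells were starved 24 h at 37 °C, 5% CO2, then resuspended at ~200,000 cells/mL. They were given compound in DMSO (concentration-response), stimulated with 80 nM hCXCL1 and incubated overnight at 37 °C. CCF4-AM substrate was then added for 2 h at RT in the dark.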

[10] = biological target: C-X-C chemokine receptor type 2 (Mus musculus, UniProt P35343); assay: Antagonist activity at CXCR2 in C57 mouse whole blood assessed as inhibition of GROalpha-stimulated CD11b upregulation preincubated for 2 hr followed by GROalpha stimulation measured after 10 mins by FITC-staining based FACS analysis
[11] = biological target: C-X-C chemokine receptor type 2 (Mus musculus) (UniProt P35343); assay: Antagonist activity at CXCR2 in C57 mouse whole blood assessed as inhibition of GROalpha-stimulated CD11b upregulation at 10 uM preincubated for 2 hr followed by GROalpha stimulation measured after 10 mins by FITC-staining based FACS analysis
[12] = Efflux ratio of passive permeability in MDCK2-MDR1 cells transduced with BacMam2-BCRP at 3 uM after 90 mins by Transwell assay; format: ADME, cell-based, Canis lupus familiaris, MDCK-MDR1; conditions: dog
Procedure, shortened: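 MDCKII-MDR1 cells transduced with BacMam2-BCRP in Transwells. Compound at 3 μM was measured in duplicate, A→B and B→A, after 90 min, with and without 5 μM GF120918. ER = B→A/A→B permeability without inhibitor. System qualified with amprenavir and dantrolene ERs.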

[13] = Cmax in Wistar rat at 2.38 mg/kg, po measured up to 4 hrs post dose; format: ADME, organism-based; parameters: dose 2.38 mg/kg, route oral; conditions: in vivo
Rattus norvegicus [14] = assay: Dose normalized AUC (0 to infinity) in Wistar rat at 2.38 mg/kg, po measured up to 4 hrs post dose; format: ADME, organism-based; conditions: in vivo
[15] = Oral bioavailability in Wistar rat at 2.38 mg/kg measured up to 4 hrs after dose; format: ADME, organism-based; conditions: in vivo
[16] = Volume of distribution at steady state in Wistar rat at 1.01 mg/kg, iv measured up to 4 hrs post dose; format: ADME, organism-based; conditions: in vivo, read-out: Vdss
[17] = Clearance in Wistar rat blood at 1.01 mg/kg, iv measured up to 4 hrs post dose; format: ADME, organism-based
[18] = Tmax in Wistar rat at 2.38 mg/kg, po measured up to 4 hrs post dose; format: ADME, organism-based; conditions: in vivo
[19] = Elimination half life in Wistar rat at 1.01 mg/kg, iv measured up to 4 hrs post dose; format: ADME, organism-based; conditions: in vivo, read-out: beta t1/2 (converted)
Rattus norvegicus [20] = assay: Dose normalized AUC (0 to infinity) in Wistar rat at 1.01 mg/kg, iv measured up to 4 hrs post dose; format: ADME, organism-based; conditions: in vivo

C-X-C chemokine receptor type 2 (Mus musculus, UniProt P35343), sequence (P35343 whole entry): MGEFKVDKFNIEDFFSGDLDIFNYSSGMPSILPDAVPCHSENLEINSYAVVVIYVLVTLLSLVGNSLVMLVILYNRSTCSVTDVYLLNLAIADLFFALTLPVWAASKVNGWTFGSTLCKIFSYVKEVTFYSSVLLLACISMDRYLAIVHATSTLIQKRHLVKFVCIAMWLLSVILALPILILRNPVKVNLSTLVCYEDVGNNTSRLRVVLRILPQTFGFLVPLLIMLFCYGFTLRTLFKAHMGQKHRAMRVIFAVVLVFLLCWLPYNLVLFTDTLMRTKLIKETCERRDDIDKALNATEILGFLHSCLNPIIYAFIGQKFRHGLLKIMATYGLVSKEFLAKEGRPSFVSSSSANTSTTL
C-X-C chemokine receptor type 2 (Mus musculus), sequence (P35343 whole entry): as above

| SMILES | Ratio [1] | AUC/dose (Blood) | fraction unbound [2] | IC50 [3] | Kp [4] | fraction unbound [5] | solubility at 4 h [6] | Papp at 1.5 h, 3 µM [7] | AUC/dose (Brain) | Kp uu [8] | IC50 [9] | also measured |
| --- | --- | --- | --- | --- | --- | --- | --- | --- | --- | --- | --- | --- |
| CC1=CCC[C@H]1NC(=O)Nc1ccc(Cl)c(S(=O)(=O)C(C)(F)F)c1O | 2.4 | 4331 ng·h/mL/mg/kg | 0.051 | 631 nM | 0.06 | 0.0065 | 50.8 µg/mL (≈ 129 µM) | 34.8 ×10⁻⁶ cm/s | 243 ng·h/g/mg/kg | – | – | – |
| CC1=CCC[C@H]1NC(=O)Nc1ccc(Cl)c(S(=O)(=O)C(C)(C)C(F)(F)F)c1O | 1.6 | 535 ng·h/mL/mg/kg | 0.021 | – | 0.2 | 0.007 | 3.4 µg/mL (≈ 7.71 µM) | 33.9 ×10⁻⁶ cm/s | 107 ng·h/g/mg/kg | 0.59 | 0.501 nM | – |
| CC1=CCC[C@H]1NC(=O)Nc1ccc(Cl)c(S(=O)(=O)C(C)(C)C)c1O | 1.5 | – | – | 316 nM | – | – | 1.2 µg/mL (≈ 3.1 µM) | 36.4 ×10⁻⁶ cm/s | – | – | 1 nM | – |
| CC1=CCC[C@H]1NC(=O)Nc1ccc(C#N)c(S(=O)(=O)C(C)(C)CC(F)(F)F)c1O | 4.3 | – | – | 1000 nM | – | – | 408 µg/mL (≈ 916 µM) | 3 ×10⁻⁶ cm/s | – | – | 0.158 nM | – |
| CC[C@@H](Nc1c(Nc2cccc(C(=O)N(C)C)c2O)c(=O)c1=O)c1ccc(C)o1 [NAVARIXIN ANHYDROUS] | – | – | – | – | – | – | – | – | – | – | – | IC50 [10]: 8.1 nM; inhibition [11]: Active |
| CC1=CCC[C@H]1NC(=O)Nc1ccc(Cl)c(S(=O)(=O)[C@H]2C[C@H](N3CCCC3)C2)c1O | 2.8 | 11721 ng·h/mL/mg/kg | 0.114 | 100 nM | 0.03 | 0.0065 | 758 µg/mL (≈ 1670 µM) | 20.5 ×10⁻⁶ cm/s | 296 ng·h/g/mg/kg | – | – | – |
| CC1=CCC[C@H]1NC(=O)Nc1ccc(Cl)c(S(=O)(=O)C(C)(C)[C@H]2CCOC2)c1O | – | 63.8 ng·h/mL/mg/kg | 0.033 | 316 nM | 0.21 | 0.016 | 25.2 µg/mL (≈ 56.9 µM) | 33.1 ×10⁻⁶ cm/s | 13.4 ng·h/g/mg/kg | 0.42 | 1.58 nM | efflux ratio at 1.5 h, 3 µM [12]: 2.2 |
| CC1=CCC[C@H]1NC(=O)Nc1ccc(Cl)c(S(=O)(=O)C(C)(C)[C@@H]2CCOC2)c1O | 4.5 | – | – | – | – | – | 24.6 µg/mL (≈ 55.5 µM) | 12.7 ×10⁻⁶ cm/s | – | – | 1.26 nM | – |
| CC1=CCC[C@H]1NC(=O)Nc1ccc(Cl)c(S(=O)(=O)[C@H]2C[C@H](N(C)C)C2)c1O | 3.4 | 2580 ng·h/mL/mg/kg | 0.137 | 126 nM | 0.06 | 0.05 | 387 µg/mL (≈ 905 µM) | 20.3 ×10⁻⁶ cm/s | 161 ng·h/g/mg/kg | – | – | – |
| CC1=CCC[C@H]1NC(=O)Nc1ccc(Cl)c(S(=O)(=O)C(C)(C)CF)c1O | – | 614 ng·h/mL/mg/kg | 0.034 | 100 nM | 0.16 | 0.011 | 3 µg/mL (≈ 7.41 µM) | 65.4 ×10⁻⁶ cm/s | 97 ng·h/g/mg/kg | 0.48 | 0.631 nM | Cmax [13]: 292 ng/mL; AUC/dose (Rattus norvegicus [14]): 961 ng·h/mL/mg/kg; bioavailability [15]: 88%; Vd [16]: 2.2 L/kg; clearance [17]: 15.7 mL/min/kg; efflux ratio at 1.5 h, 3 µM [12]: 0.87; Tmax [18]: 2.5 h; half-life [19]: 2.5 h; AUC/dose (Rattus norvegicus [20]): 1071 ng·h/mL/mg/kg |
| CC1=CCC[C@H]1NC(=O)Nc1ccc(Cl)c(S(=O)(=O)[C@]2(C)CCOC2)c1O | 2.4 | 788 ng·h/mL/mg/kg | 0.106 | 158 nM | 0.08 | 0.036 | 20.5 µg/mL (≈ 49.4 µM) | 25.2 ×10⁻⁶ cm/s | 60.5 ng·h/g/mg/kg | 0.23 | – | – |
| CC1=CCC[C@H]1NC(=O)Nc1ccc(C#N)c(S(=O)(=O)C(C)(C)C)c1O | 4 | 2575 ng·h/mL/mg/kg | 0.116 | 158 nM | 0.03 | 0.034 | 686 µg/mL (≈ 1820 µM) | 9 ×10⁻⁶ cm/s | 73 ng·h/g/mg/kg | – | – | – |
